For orientation: inhibition means the relative decrease from the control value, in per cent. In general, IC50 refers to the concentration that gives 50% inhibition.

Structures are written as SMILES.

The values below come from ChEMBL document CHEMBL1133270, “Cinnamaldehydes inhibit cyclin dependent kinase 4/cyclin D1” (Bioorg Med Chem Lett, 2000).

Common to all, as to assay type: protein-complex assay
For assay [1], the target named is Cyclin-dependent kinase 4/cyclin D1 (Homo sapiens) (UniProt P11802+P24385). The assay can be described thus: Inhibitory activity against Cyclin D1-cyclin-dependent kinase 4. Also on record: concentration or dose not given beside the values. As to conditions: concentration not given here. In outline:
(§1)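 GST-cyclin D1-CDK4 from baculovirus-infected Sf21 cells, purified by glutathione chromatography, used at 200 nM. The substrate was a GST-RB fusion (RB residues 792–928), with ATP plus [γ-³³P]ATP. Compounds were added and the reaction ran 30 min at 30 °C, then was stopped with ice-cold 30% TCA. Products were captured on PVDF filter plates and ³³P-RB counted by scintillation. Inhibition is expressed relative to an inhibitor-free control.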

The target of assay [2] is T1, Cyclin-dependent kinase 4/cyclin D1 (Homo sapiens, UniProt P11802). The assay can be described thus: Inhibition of Cyclin D1-cyclin-dependent kinase 4. A digest of the protocol: as §1
T1 sequence (P11802 whole entry): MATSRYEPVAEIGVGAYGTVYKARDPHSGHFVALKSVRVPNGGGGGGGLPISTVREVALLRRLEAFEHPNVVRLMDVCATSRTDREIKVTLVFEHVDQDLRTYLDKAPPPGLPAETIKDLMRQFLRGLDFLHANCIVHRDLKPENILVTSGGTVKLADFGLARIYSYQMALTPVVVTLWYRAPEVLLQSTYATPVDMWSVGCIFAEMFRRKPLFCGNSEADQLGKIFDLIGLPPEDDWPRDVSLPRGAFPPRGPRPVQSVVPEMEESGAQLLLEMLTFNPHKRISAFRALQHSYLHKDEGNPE
T1 sequence (P24385 whole entry, further chain): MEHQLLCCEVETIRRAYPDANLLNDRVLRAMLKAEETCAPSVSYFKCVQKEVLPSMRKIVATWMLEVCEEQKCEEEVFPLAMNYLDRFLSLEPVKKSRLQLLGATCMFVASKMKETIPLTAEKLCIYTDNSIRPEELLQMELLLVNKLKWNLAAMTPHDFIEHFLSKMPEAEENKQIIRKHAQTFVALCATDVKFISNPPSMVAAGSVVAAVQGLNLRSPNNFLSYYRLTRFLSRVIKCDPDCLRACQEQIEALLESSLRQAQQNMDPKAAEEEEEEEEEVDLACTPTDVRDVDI
Assay [3] has as its target Cyclin-dependent kinase 1/cyclin B (Homo sapiens, UniProt P06493). The assay can be described thus: Inhibition of Cyclin B-cyclin-dependent kinase 1. A digest of the protocol: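 Cyclin B-CDK1 purified from starfish oocytes; histone H1 as substrate; kinase reaction run for 10 min at 30 °C. Read-out is histone H1 phosphorylation, expressed as a percentage of the control reaction run without inhibitor.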

In assay [4] the target is T1, Cyclin-dependent kinase 4/cyclin D1. Kind of assay: Inhibition of Cyclin D1-Cyclin dependent kinase 4. A digest of the protocol:
as §1

Regarding `O=C(O)/C=C/c1ccccc1O`, the inhibition in assay [1] was below 10%.

In the case of `O=C/C=C/c1ccccc1O` [2-HYDROXYCINNAMALDEHYDE], the IC50 in assay [2] was found to be 35 µM; in assay [3] it was 130 µM. In assay [1], this compound showed an inhibition of 50%.

In assay [1], `O=C/C=C/c1cccnc1` returned an inhibition of 54%.

For the compound `Cc1ccccc1COc1ccccc1/C=C/C=O`, the IC50 amounted to 18 µM in assay [2] and 200 µM in assay [3]. Moreover, the inhibition in assay [1] was 70%.

Consider `Cc1ccccc1COc1cccc(/C=C/C=O)c1`, for which the IC50 was 15 µM in assay [2] and 60 µM in assay [3]. The same compound registered an inhibition in assay [1] of 73%.

In assay [1], `O=C/C=C/c1cccc(O)c1` yielded an inhibition of 40%. For the same compound, the IC50 in assay [3] is 30 µM; in assay [4], 45 µM.

Take `O=C/C=C/c1ccccc1OC(=O)c1ccc(F)cc1`: in assay [1], the inhibition is 25%.

The compound `COc1ccc(COc2ccccc2/C=C/C=O)cc1` gave an inhibition in assay [1] of 59%.

In the case of `COc1ccc2c(COc3cccc(/C=C/C=O)c3)cc(=O)oc2c1`, in assay [1], the inhibition was 53%.

`Cc1ccc(COc2cccc(/C=C/C=O)c2)cc1`: the inhibition in assay [1] turned out to be 84%.

For `O=C/C=C/c1ccccc1OCCc1ccccc1`, in assay [1], the inhibition worked out at 72%.

In assay [1], `O=C/C=C/c1cccc(OCc2ccc3c(c2)C(=O)c2ccccc2C3=O)c1` displayed an inhibition of 34%.

In assay [1], `O=C/C=C/c1cccc(OCc2cccc3ccccc23)c1` displayed an inhibition of 85%.

In assay [1], `N#Cc1ccccc1COc1ccccc1/C=C/C=O` displayed an inhibition of 22%.

With `COc1ccc(/C=C/C=O)cc1O`, in assay [1], the inhibition stood at 40%.

For the compound `COc1ccccc1COc1cccc(/C=C/C=O)c1`, the inhibition in assay [1] was 65%.

As for `CC(Oc1ccccc1/C=C/C=O)c1ccccc1` (stereo unspecified), in assay [1], the inhibition amounted to 63%.

On to `COc1ccccc1C(=O)Oc1ccccc1/C=C/C=O`, for which the inhibition in assay [1] came to 23%.

Consider `COc1ccc(COc2cccc(/C=C/C=O)c2)cc1`, for which, in assay [1], the inhibition was 82%.

In assay [1], `CC(Oc1cccc(/C=C/C=O)c1)c1ccccc1` (stereo unspecified) yielded an inhibition of 77%.

For the compound `O=C/C=C/c1cccc(OCc2ccccc2)c1`, the figures for the IC50 in assay [2] and in assay [3] were 7.5 µM and 50 µM, respectively. In assay [1], this compound registered an inhibition of 94%.

`Cc1ccc(C(=O)Oc2ccccc2/C=C/C=O)cc1` yielded an inhibition in assay [1] of 50%.

In assay [1], `O=C/C=C/c1cccc(OCCc2ccccc2)c1` registered an inhibition of 80%.

`O=C/C=C/c1ccccc1OCc1ccc(Br)cc1` gave an inhibition in assay [1] of 71%.

`N#Cc1ccccc1COc1cccc(/C=C/C=O)c1` registered an inhibition in assay [1] of 45%.

For the compound `O=C/C=C/c1ccccc1[N+](=O)[O-]`, the inhibition in assay [1] was 30%.

On to `O=C/C=C/c1ccccc1OCc1ccccc1`, for which the IC50 in assay [2] was found to be 11 µM; in assay [3], 50 µM. For the same compound, the inhibition in assay [1] came out at 85%.

`Cc1ccc(COc2ccccc2/C=C/C=O)cc1` yielded an inhibition in assay [1] of 68%.

Compound `O=C/C=C/c1ccccc1Cl` displayed an inhibition in assay [1] of 51%.

On to `COc1ccccc1COc1ccccc1/C=C/C=O`, for which the inhibition in assay [1] was 43%.

As to `O=C/C=C/c1cccc(OCc2ccc(Br)cc2)c1`, the inhibition in assay [1] was 88%.

Consider `O=C/C=C/c1ccccc1OCc1cccc2ccccc12`, for which the inhibition in assay [1] worked out at 38%.

With `O=C/C=C/c1ccccc1OC(=O)c1ccccc1`, the inhibition in assay [1] was determined as 52%.

As to `COc1ccc(/C=C/C=O)cc1OCc1ccc(Br)cc1`, the inhibition in assay [1] is 58%.
